# Measured values of several laboratories.
# Compare with care: the assays were run in different laboratories.
# EGFR L858R: Epidermal growth factor receptor (EGFR, Homo sapiens, UniProt P00533, L858R)
# EGFR G719S: Epidermal growth factor receptor (EGFR, Homo sapiens, UniProt P00533, G719S)
# EGFR del747-752/P753S: Epidermal growth factor receptor (EGFR, Homo sapiens, UniProt P00533, del747-752/P753S)
# EGFR T790M: Epidermal growth factor receptor (EGFR, Homo sapiens, UniProt P00533, T790M)
# EGFR A750P/del747-749: Epidermal growth factor receptor (EGFR, Homo sapiens, UniProt P00533, A750P/del747-749)
# EGFR del752-759: Epidermal growth factor receptor (EGFR, Homo sapiens, UniProt P00533, del752-759)
# EGFR L861Q: Epidermal growth factor receptor (EGFR, Homo sapiens, UniProt P00533, L861Q)
# EGFR del746-750: Epidermal growth factor receptor (EGFR, Homo sapiens, UniProt P00533, del746-750)
# EGFR: Epidermal growth factor receptor (EGFR, Homo sapiens, UniProt P00533)
Compound,target,test,setting,remaining binding [%]
COc1cnc(Nc2cccc(S(N)(=O)=O)c2)nc1N1CCN(c2ccccc2)CC1,EGFR L858R,"binding, competition with immobilised ligand",1 µM,89
CN1CCN(c2ccc(Nc3nccc(-c4ccccc4)n3)cc2C(F)(F)F)CC1,EGFR G719S,binding,10 µM,98
CNC(=O)[C@@H]1CC[C@@H](n2c(-c3ccc4cnccc4c3)nc3ccc(C(=O)NCc4cccc(C(N)=O)c4)cc32)C1,EGFR del747-752/P753S,"binding, competition with immobilised ligand",1 µM,100
O=C(NCCCN1CCOCC1)c1ccc(Nc2ncc(Cl)c(-c3ccc(Cl)s3)n2)cc1,EGFR T790M,"binding, competition with immobilised ligand",1 µM,83
CNCc1ccccc1-c1csc([C@H](C)Nc2nc(C)nc3cc(OC)c(OC)cc23)c1,EGFR del747-752/P753S,"cell-free assay, competition with immobilised ligand",1 µM,100
Cc1cnc(Nc2ccc(C(=O)N3CCC(N4CCCC4)CC3)cc2)nc1-c1cc2ccccc2s1,EGFR A750P/del747-749,"binding, competition with immobilised ligand",1 µM,72
CN(c1nccc(-c2cnn3ncccc23)n1)C1CC1,EGFR L858R,binding,1 µM,100
CCN1CCN(Cc2ccc(C(=O)Nc3ccc(C)c(Oc4ccc5c(c4)CC(=O)N5)c3)cc2C(F)(F)F)CC1,EGFR G719S,"binding, competition with immobilised ligand",1 µM,80
CNC(=O)c1ccc(Nc2ncc(C(F)(F)F)c(NCc3nccnc3N(C)S(C)(=O)=O)n2)cc1,EGFR L858R,"cell-free assay, competition with immobilised ligand",0.1 µM,100
COc1cnc(Nc2cccc(S(N)(=O)=O)c2)nc1N1CCN(c2ccccc2)C(=O)C1,EGFR del752-759,"binding, competition with immobilised ligand",1 µM,100
O=C(c1ccc(Nc2nccc(-c3cc4ccccc4s3)n2)cc1)N1CCC(N2CCCC2)CC1,EGFR L861Q,"binding, competition with immobilised ligand",1 µM,89
CC1CCCN1c1nccc(-c2cnn3ncccc23)n1 (stereo not shown),EGFR del752-759,binding,1 µM,100
O=C(Nc1c[nH]nc1C(=O)NC1CCNCC1)c1cc(F)cc(F)c1,EGFR del746-750,"binding, competition with immobilised ligand",1 µM,100
COc1ncc2cc3ccccc3nc2c1C#N,"Epidermal growth factor receptor (EGFR, Homo sapiens, UniProt P00533, G719C)","cell-free assay, competition with immobilised ligand",5 µM,2.1
C[C@@H]1CN(c2ccc3ncc(-c4ccc5[nH]nc(C6CC6)c5c4)n3n2)C[C@H](C)O1,EGFR,"binding, competition with immobilised ligand",50 nM,60
CN(C)c1nccc(-c2cnc3ncccn23)n1,EGFR,binding,1 µM,63
O=C(Nc1cccnn1)N1CC(C/C=C/c2cncc(Oc3ccc(C(F)(F)F)cn3)n2)C1,"Epidermal growth factor receptor (EGFR, Homo sapiens, UniProt P00533, del747-750/T751S)","cell-free assay, competition with immobilised ligand",1 µM,100
O=C(NCC1CCOCC1)c1n[nH]cc1NC(=O)c1c(F)cccc1F,EGFR G719S,"binding, competition with immobilised ligand",1 µM,100
C[C@@H]1CCN(c2nccc(-c3cnn4ncccc34)n2)C1,EGFR del752-759,binding,1 µM,88
O=C(N1CCS(=O)(=O)CC1)N1C[C@H](c2ccc(OC(F)(F)F)cc2)C[C@H](c2nc(C3CC3)no2)C1,EGFR T790M,"cell-free assay, competition with immobilised ligand",1 µM,100
c1cnn2ncc(-c3ccnc(N4CCC45COC5)n3)c2c1,EGFR,binding,1 µM,100
CC(C)(O)c1cncc(-c2nc3ccc(F)cc3n2C2CC2)c1,EGFR L861Q,"cell-free assay, competition with immobilised ligand",1 µM,100
Nc1ncc2c(n1)-c1c([nH]c3ccc(C#CC4CC4)cc13)CCCC2,EGFR A750P/del747-749,"binding, competition with immobilised ligand",1 µM,84
O=C(NCCCN1CCOCC1)c1ccc(Nc2nccc(-c3cc4ccccc4s3)n2)cc1,EGFR del747-752/P753S,"binding, competition with immobilised ligand",1 µM,92
c1cncc(-c2cccc(Nc3nccc(NC4CCCCC4)n3)c2)c1,EGFR A750P/del747-749,"binding, competition with immobilised ligand",10 µM,36
CN(C)c1ncnc(-c2ccc3nc(Nc4cc(CN5CCN(C(=O)CC(F)(F)F)CC5)ccn4)[nH]c3c2)c1Cl,"Epidermal growth factor receptor (EGFR, Homo sapiens, UniProt P00533, L858R/T790M)","cell-free assay, competition with immobilised ligand",1 µM,82
O=C(c1ccc(Nc2ncc(Cl)c(-c3ccc(Cl)s3)n2)cc1)N1CCC(N2CCCC2)CC1,EGFR del752-759,"binding, competition with immobilised ligand",1 µM,96
N[C@H]1CCN(c2nccc(-c3cnn4ncccc34)n2)C1,EGFR G719S,binding,1 µM,93
CN1CCN(c2ccc(Nc3nccc(-c4cccc([N+](=O)[O-])c4)n3)cc2C(F)(F)F)CC1,EGFR del746-750,binding,10 µM,34
COc1ccc2c(c1)O[C@H](c1ccc(OC)c(OC)c1)C[C@@H]2NC(=O)C1(c2ccc3c(c2)OC(F)(F)O3)CC1,EGFR L858R,"cell-free assay, competition with immobilised ligand",1 µM,100
Cc1ccc(NC(=O)c2ccc(CN3CCN(C)CC3)cc2)cc1Nc1nccc(-c2cccnc2)n1,EGFR,"cell-free assay, competition with immobilised ligand",10 µM,71
Cn1cc(Cl)c2c(Oc3c(F)cc(Nc4cc(Cl)nc(N)n4)cc3F)ccnc21,EGFR T790M,"cell-free assay, competition with immobilised ligand",0.1 µM,88
CN(C)c1ncc(F)c(-c2cnn3ncccc23)n1,EGFR G719S,binding,1 µM,100
O=C(c1ccc(Nc2ncc(Cl)c(-c3cc4ccccc4s3)n2)cc1)N1CCC(N2CCCC2)CC1,EGFR G719S,"binding, competition with immobilised ligand",1 µM,98
